Several values for one entry are separate records, joined by “and”; a condition that tells them apart may be missing. Equal entries are not always repeated. Entries after “also recorded” stand apart in the source; their conditions may differ. Where two headings read alike, the source gives them in different places.
What was measured:
[1] = 10 mg kg−1 via oral gavage in C57BL/6 mice; cited from earlier work
[2] = system: CALU-1 (lung squamous cell carcinoma); experiment: MTT cytotoxicity assay, CALU-1; assay type: cell-based; conditions: Homo sapiens, Calu-1, read-out: Mean IC50 CALU-1
Summary of the method: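 Uses the HEC1A MTT protocol: test compound in DMSO, diluted to final 160 down to 1.25 μM in two-fold steps, in triplicate, with equal DMSO in controls. […] CALU-1 was cultured in MEM in place of DMEM. […]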

[3] = system: noncancerous human endometrial stromal (MAD11) cells; experiment: MTT cytotoxicity assay, MAD11; assay type: cell-based; conditions: MAD11, 48 h, read-out: MAD11 IC50
Summary of the method: (§1)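 HEC1A (5000/well) and MAD11 (2500/well) cells were seeded and held overnight at 37 °C. Test compound was reconstituted in DMSO and serially diluted in medium to final 160, 80, 40, 20, 10, 5, 2.5 and 1.25 μM, in triplicate, with matched DMSO in all wells. After 48 h, MTT was added for 3 h, formazan solubilised (4 mM HCl, 0.1% NP-40, isopropanol) and absorbance read at 590/620 nm. IC50 was taken against vehicle controls; selectivity = MAD11 IC50 / HEC1A IC50.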

[4] = system: human endometrial cancer (HEC1A) cells; experiment: MTT cytotoxicity assay, HEC1A; assay type: cell-based; conditions: for IC50: Homo sapiens, HEC-1-A, 48 h, read-out: HEC1A IC50, MTT cell viability, 48 h, n = 3 biological repeats; for Selectivity ratio: IC50 MAD11 divided by IC50 HEC1A
Summary of the method: as §1

HEC1A cancer cells = experiment: Oxygen consumption rate assay; assay type: cell-based, human; conditions: over 120 minutes, compared to vehicle (DMSO) control, 21 at 20 μM
Summary of the method: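 Seahorse XF96 OCR assay. HEC1A cells (15 000/well) adhered 24 h in DMEM, 10% FBS, penicillin/streptomycin at 37 °C, 5% CO₂. Medium was then swapped for unbuffered phenol-red-free DMEM (25 mM glucose, 4 mM glutamine, 1 mM pyruvate, pH 7.4), with 40 min degassing at 37 °C without CO₂. Three baseline reads preceded compound injection; 11 cycles (3 min wait, 3 min mix, 2 min measure) followed. OCR was normalised to the third baseline reading; DMSO served as vehicle control.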

[5] = system: HEC1A endometrial cancer cells; experiment: Thiol rescue experiment; assay type: cell-based, human; conditions: for rescue of cytotoxicity by NAC and GSH pre-treatment: NAC or GSH 2 mM for 40 min; for IC50: Homo sapiens, HEC-1-A; for ΔIC50 (+GSH): IC50 with GSH minus IC50 of compound alone; for ΔIC50 (+NAC): IC50 with NAC minus IC50 of compound alone
Summary of the method: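 HEC1A cells were seeded on day 1 (5000/well). On day 2 they were pre-treated 40 min with NAC or GSH, 2 mM in medium neutralised to pH 7.4. Test compound was then added (final 160–1.25 μM serial dilutions, triplicate, equal DMSO), with 48 h incubation. The MTT readout (3 h, absorbance 590/620 nm) followed. IC50 was compared with cells given no thiol.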

[6] = Pharmacokinetic profiling in vivo; parameters: species or system C57BL/6 mice

Structure (SMILES) | half-life [1] | IC50 [2] | IC50 [3] | IC50 [4] | Selectivity ratio [4] | maximum OCR increase (HEC1A cancer cells) | rescue of cytotoxicity by NAC and GSH pre-treatment ([5]; HEC1A) | IC50 ([5]; read-out: +GSH IC50 ± SEM) | IC50 ([5]; read-out: +NAC IC50) | ΔIC50 (+GSH) [5] | ΔIC50 (+NAC) [5] | decrease of potency with GSH pre-treatment (times) ([5]; HEC1A, GSH 2 mM) | decrease of potency with NAC pre-treatment (times) ([5]; HEC1A, NAC 2 mM) | IC50 ([5]; read-out: Alone IC50) | half-life ([6]; C57BL/6, mouse, plasma, po, 20 mg/kg) | half-life longer than BH10 ([6]; oral administration, versus BH10 t1/2 = 21.6 min)
O=C1C(Cl)=C(NCCN2CCOCC2)C(=O)c2ccccc21 [BH10, 2-chloro-3-[(2-morpholin-4-ylethyl)amino]naphthalene-1,4-dione, reference compound] | 21.6 min | 16.7 µM | 25.6 µM | 10.2 µM | 2.51 | up to 200% | rescued | > 80 µM | 58 µM | >+69.78 μM | +47.78 μM | – | – | – | – | –
O=C1C(Cl)=C(NCCCN2CCCCC2)C(=O)c2ccccc21 [Compound 21, 2-Chloro-3-((3-(piperidin-1-yl)propyl)amino)-[1,4]-naphthoquinone] | – | 4.7 µM | 4.79 µM | 1.83 µM | 2.62 | approximately 280% | partially rescued | 16 µM | 13 µM | +14.17 μM | +11.17 μM | 8.7 times | 7.1 times | 1.83 µM | – | –
Cc1nc2c(n1CCCN1CCCCC1)C(=O)c1ccccc1C2=O [Compound 44, 2-Methyl-1-(3-(piperidin-1-yl)propyl)-1H-naphtho[2,3-d]imidazole-4,9-dione] | – | 15.4 µM | 23 µM | 6.4 µM | 3.6 and 3.59 | 130% | did not rescue; also recorded: unaffected | 7.4 µM | 6.8 µM | +1.00 μM | +0.40 μM | – | – | 6.4 µM | 26.8 min | 5.2 min
